Data on 35 compounds can be found in ChEMBL document CHEMBL1149027, “Anti-AIDS agents, 10. Acacetin-7-O-beta-D-galactopyranoside, an anti-HIV principle from Chrysanthemum morifolium and a structure-activity correlation with some related flavonoids” (J Nat Prod, 1994).

SMILES strings stand for the structures.

Data set [1] deals with Human immunodeficiency virus 1. Nature of the data set: Antiviral activity against HIV1 3B infected in human H9 cells assessed as inhibition of viral replication after 3 days by p24 antigen capture assay. It counts as functional, organism-based. Particulars: Human immunodeficiency virus 1, 3B, H9, 72 h.
In another data set the test system is H9. Nature of the data set: Cytotoxicity against human H9 cells after 3 days. It is filed as cell-based. Particulars: H9, 72 h. Put shortly:
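Uninfected H9 lymphocytes, given the same 1 h mock incubation at 37° and washing, resuspended at 4 × 10^5 cells/ml. Cultured 3 days at 37° with compound. Cell density counted; IC50 = concentration inhibiting uninfected growth by 50%.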

Data set [2] can be described thus: Therapeutic index, ratio of IC50 for human H9 cells to EC50 for HIV1 3B. It is filed as cell-based. The settings on record: read-out: TI.

Turning to `O=c1cc(-c2ccc(Cl)cc2)oc2cc(O)cc(O)c12`, the EC50 in data set [1] was found to be 4 µM. This compound also returned an IC50 with H9 of 16 µM. Further, the selectivity ratio in data set [2] came to 4.

With `O=c1cc(-c2ccccc2)oc2c([N+](=O)[O-])c(O)cc(O)c12`, in data set [1], the EC50 was found to be 12 µM. Further, the midpoint of inhibition in the data set with H9, the IC50, lay at 12 µM. Also, the selectivity ratio in data set [2] was found to be 1.

Consider `COc1ccc(-c2cc(=O)c3c(O)cc(O[C@@H]4O[C@H](CO[C@@H]5O[C@H](C)[C@@H](O)[C@H](O)[C@@H]5O)[C@@H](O)[C@H](O)[C@H]4O)cc3o2)cc1`, for which the EC50 in data set [1] is above 231 µM. Also, in the data set on H9, the IC50 is above 231 µM.

Turning to `CC(=O)OC[C@H]1O[C@@H](Oc2cc(OC(C)=O)c3c(=O)cc(-c4ccc(OC(C)=O)c(OC(C)=O)c4)oc3c2)[C@H](OC(C)=O)[C@@H](OC(C)=O)[C@@H]1OC(C)=O`, the EC50 in data set [1] was determined as 6 µM. In the data set with H9, half-maximal inhibition (IC50) was put at 6 µM. The selectivity ratio in data set [2] is 1.

For `O=C(CNC(=O)OCc1ccccc1)Oc1cc(O)c2c(=O)cc(-c3ccccc3)oc2c1`, the EC50 in data set [1] stood at 9 µM. The same compound gave an IC50 in the data set on H9 of 30 µM. Besides, the selectivity ratio in data set [2] turned out to be 3.

On to `Nc1c(O)cc(O)c2c(=O)cc(-c3ccccc3)oc12`, for which the concentration for a half-maximal effect (EC50) in data set [1] is 11 µM. In addition, inhibition with H9 was half-maximal at 34 µM (IC50). For the same compound, the selectivity ratio in data set [2] was 3.

As for `O=c1cc(-c2ccc(Br)cc2)oc2cc(O)cc(O)c12`, in data set [1], the EC50 stood at 5 µM. Also, it took 21 µM to reach half-maximal inhibition in the data set on H9 (IC50). In data set [2], the selectivity ratio came out at 4.

With `CCCc1cc(=O)c2c(O)cc(O)cc2o1`, the EC50 in data set [1] amounted to 27 µM. Moreover, in the data set with H9, the midpoint of inhibition, the IC50, lay at 73 µM. The selectivity ratio in data set [2] was 3.

`O=c1cc(-c2cccc(Cl)c2)oc2cc(O)cc(O)c12`: the EC50 in data set [1] amounted to 4 µM. Also, 14 µM corresponded to half-maximal inhibition in the data set with H9 (IC50). Further, the selectivity ratio in data set [2] stood at 3.

Take `O=c1cc(C2CCCCC2)oc2cc(O)cc(O)c12`: the EC50 in data set [1] is 19 µM. In the data set on H9, this compound had an IC50 of 42 µM. In addition, the selectivity ratio in data set [2] stood at 2.

With `O=c1cc(-c2ccc(F)cc2)oc2cc(O)cc(O)c12`, the EC50 in data set [1] turned out to be 4 µM. Further, it took 13 µM to reach half-maximal inhibition in the data set on H9 (IC50). In data set [2], the selectivity ratio worked out at 3.

Consider `COc1ccc(-c2cc(=O)c3c(O)cc(O[C@@H]4O[C@H](CO)[C@H](O)[C@H](O)[C@H]4O)cc3o2)cc1`, for which the concentration giving a half-maximal response (EC50) in data set [1] was found to be 8 µM. For the same compound, the IC50 in the data set with H9 was determined as 37 µM. Further, in data set [2], the selectivity ratio is 5.

For `O=c1cc(-c2ccccc2)oc2c([N+](=O)[O-])c(O)c([N+](=O)[O-])c(O)c12`, the EC50 in data set [1] is 372 µM. Besides, inhibition in the data set on H9 was half-maximal at 372 µM (IC50). Besides, the selectivity ratio in data set [2] worked out at 1.

For the compound `O=c1cc(-c2ccccc2Cl)oc2cc(O)cc(O)c12`, the EC50 in data set [1] came out at 5 µM. The compound further returned an IC50 in the data set on H9 of 17 µM. Besides, in data set [2], the selectivity ratio amounted to 3.

Regarding `O=c1cc(-c2ccc(O)cc2)oc2cc(O[C@@H]3O[C@H](CO)C(O)[C@H](O)[C@H]3O)cc(O)c12` (single isomer, unassigned) [APIGETRIN], the EC50 in data set [1] turned out to be 61 µM. In addition, the IC50 with H9 came out at 115 µM. Also, the selectivity ratio in data set [2] was determined as 2.

Take `O=c1cc(-c2ccccc2)oc2c(O)c(O)ccc12` [7,8-DIHYDROXYFLAVONE]: in data set [1], the EC50 was 10 µM. Besides, the IC50 in the data set with H9 was determined as 14 µM. Further, in data set [2], the selectivity ratio stood at 1.

`O=c1cc(-c2ccc(O)cc2)oc2cc(O)cc(O)c12` [APIGENIN]: the EC50 in data set [1] worked out at 9 µM. Moreover, in the data set with H9, half-maximal inhibition (IC50) required 35 µM. Besides, the selectivity ratio in data set [2] was 4.

Take `O=C(O)[C@H]1O[C@@H](Oc2cc3oc(-c4ccccc4)cc(=O)c3c(O)c2O)[C@H](O)[C@@H](O)[C@@H]1O` [BAICALIN]: the 50% effective concentration (EC50) in data set [1] was 112 µM. In the data set with H9, this compound yielded an IC50 of 72 µM. Besides, the selectivity ratio in data set [2] is below 1.

On to `CC(=O)Oc1cc(OC(C)=O)c2c(=O)cc(-c3ccccc3)oc2c1` [CHRYSIN DIACETATE], for which, in data set [1], the half-maximal effective concentration (EC50) was 56 µM. This compound also came in with an IC50 in the data set with H9 above 373 µM.

Turning to `O=c1cc(-c2ccccc2)oc2cc(O)cc(O)c12` [CHRYSIN], the EC50 in data set [1] was found to be 5 µM. This compound also came in with an IC50 with H9 of 47 µM. The selectivity ratio in data set [2] is 9.

With `Oc1cc(O)c2c(c1)O[C@H](c1ccc(O)c(O)c1)[C@@H](O)C2` [CIANIDANOL], the EC50 in data set [1] was above 345 µM. The IC50 in the data set with H9 is above 345 µM.

In the case of `O=c1c(O)c(-c2ccc(O)c(O)c2)oc2cc(O)ccc12` [FISETIN], the EC50 in data set [1] worked out at 122 µM. Further, in the data set with H9, inhibition was half-maximal at 157 µM (IC50). The selectivity ratio in data set [2] is 1.

With `O=C1CC(c2ccccc2)Oc2ccccc21` (stereo not drawn) [FLAVANONE], in data set [1], the EC50 is 58 µM. Besides, in the data set on H9, the IC50 stood at 45 µM. In addition, the selectivity ratio in data set [2] stood at 1.

Take `O=c1cc(-c2ccccc2)oc2ccccc12` [FLAVONE]: in data set [1], the EC50 turned out to be 50 µM. This compound gave an IC50 in the data set on H9 of 68 µM. For the same compound, the selectivity ratio in data set [2] came out at 1.

On to `O=c1c(O)c(-c2ccccc2)oc2ccccc12` [FLAVONOL], for which the EC50 in data set [1] turned out to be 13 µM. In the data set with H9, this compound returned an IC50 of 17 µM. Further, the selectivity ratio in data set [2] turned out to be 1.

For the compound `O=c1c(O)c(-c2ccccc2)oc2cc(O)cc(O)c12` [GALANGIN], the EC50 in data set [1] is 28 µM. The compound also returned an IC50 with H9 of 44 µM. For the same compound, in data set [2], the selectivity ratio came to 2.

As for `O=c1cc(-c2ccc(O)c(O)c2)oc2cc(O[C@@H]3O[C@H](CO)[C@@H](O)[C@H](O)[C@H]3O)cc(O)c12` [GALUTEOLIN], the EC50 in data set [1] stood at 7 µM. Moreover, in the data set on H9, the IC50 turned out to be 25 µM. The selectivity ratio in data set [2] was found to be 3.

Regarding `COc1ccc([C@@H]2CC(=O)c3c(O)cc(O[C@@H]4O[C@H](CO[C@@H]5O[C@@H](C)[C@H](O)[C@@H](O)[C@H]5O)[C@@H](O)[C@H](O)[C@H]4O)cc3O2)cc1O` [HESPERIDIN], in data set [1], the EC50 is above 164 µM. For the same compound, in the data set with H9, the IC50 was above 164 µM.

In the case of `O=c1cc(-c2ccc(O)c(O)c2)oc2cc(O)cc(O)c12` [LUTEOLIN], the EC50 in data set [1] amounted to 10 µM. The same compound yielded an IC50 with H9 of 16 µM. For the same compound, the selectivity ratio in data set [2] is 2.

`O=c1c(O)c(-c2ccc(O)cc2O)oc2cc(O)cc(O)c12` [MORIN]: in data set [1], the EC50 was above 331 µM. In the data set with H9, this compound returned an IC50 above 331 µM.

Regarding `O=c1c(O)c(-c2cc(O)c(O)c(O)c2)oc2cc(O)cc(O)c12` [MYRICETIN], the EC50 in data set [1] is 35 µM. The compound further returned an IC50 in the data set on H9 of 69 µM. Moreover, in data set [2], the selectivity ratio was 2.

In the case of `O=C1C[C@@H](c2ccc(O)cc2)Oc2cc(O)cc(O)c21` [NARINGENIN], in data set [1], the EC50 turned out to be 92 µM. Moreover, the midpoint of inhibition with H9, the IC50, lay at 294 µM. In addition, in data set [2], the selectivity ratio is 3.

`Cc1cc(=O)c2c(O)cc(O)cc2o1` [NOREUGENIN]: the EC50 in data set [1] worked out at 49 µM. The compound also gave an IC50 with H9 of 214 µM. Besides, the selectivity ratio in data set [2] was 4.

As to `O=c1c(O)c(-c2ccc(O)c(O)c2)oc2cc(O)cc(O)c12` [QUERCETIN], the EC50 in data set [1] was found to be 132 µM. The compound further had an IC50 in the data set on H9 of 132 µM. Further, the selectivity ratio in data set [2] is 1.

`Cc1cn([C@H]2C[C@H](N=[N+]=[N-])[C@@H](CO)O2)c(=O)[nH]c1=O` [ZIDOVUDINE]: the EC50 in data set [1] is 0.04 µM.

As a reminder, the EC50 is the concentration at which the effect is half-maximal. What is called IC50 is the concentration that gives 50% inhibition.
